# This is a sample that favours compounds with a hit; in the whole collection about 4.8% have one here.
# CHOP UPR activ: activators of apoptotic CHOP UPR arm, primary screen, cell-based, CHO-CHOP luciferase reporter, luminescence, uHTS | UPR activation; percent of tunicamycin response over DMSO baseline | AID 449763, 2010 | actives 0.34% (n = 330,000) | activation, % at 10 µM;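 active = at 10 µM dose, activation of 40% or more, normalized to positive control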
#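 measured by = luciferase luminescence | assay system = CHO-CHOP cells, stable luciferase reporter of PERK-eIF2a-CHOP signalling | amount = 500 reporter cells seeded per well | timing = 6 h compound exposure at 37 °C after overnight seeding | controls = positive tunicamycin 10 µg/mL, negative DMSO alone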
# CSC inhib: cancer stem cell viability inhibitors, primary screen, luminescence. inhibition, % at 7.5 µM. actives 1.1% (n = 300,000). cancer stem cell-like cells viability; in the data active = inhibition above about 75%; inconclusive = no clear call, values can overlap the other calls; tested in HMLE shEcad cells
# Mdm2-MdmX inh: inhibitors of human Mdm2-MdmX association, primary screen, cell-based, luminescence, split luciferase, SaOS-2, uHTS; Protein Mdm4 (Homo sapiens) + E3 ubiquitin-protein ligase Mdm2 (Homo sapiens), …; SaOS-2 split-luciferase Mdm2/MdmX complementation; inhibition, % at 8 µM; actives 3% (n = 330,000); AID 485346, 2010;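 active = inhibition of at least 50% at 8 µM in the primary screen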
# SKKanGAS inh: S. pyogenes SKKanGAS growth inhibitors in kanamycin, primary screen, streptokinase expression inhibitor project, SKKanGAS strain, BacTiter-Glo luminescence; 6 h; inhibition, % at 7.5 µM; actives 1.3% (n = 300,000); AID 1662, 2009;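 active = mean replicate score, as percent of positive control median, at least 50; inconclusive = mean below 50 but one replicate at or above 50; inactive = mean and every replicate below 50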;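 also: strain carries kanamycin resistance gene driven by streptokinase promoter and grows in 40 µg/ml kanamycin; loss of luminescence reflects streptokinase promoter inhibition or plain growth inhibition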
# UPR XBP1 act: activators of adaptive XBP1 UPR arm, primary screen, cell-based, CHO-XBP1 luciferase reporter, luminescence, uHTS. IRE1-XBP1 UPR activation; percent of tunicamycin response, DMSO as zero. AID 463104, 2010. actives 0.33% (n = 330,000). activation, % at 20 µM;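 active = versus positive control, 20 µM dose yields 30% or more activation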
#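 Signal: luciferase luminescence; Assay system: CHO-XBP1 luciferase reporter cells; Amount: one thousand reporter cells per well; Dosing: 20 µM single concentration, DMSO 1%; Benchmarks: high control tunicamycin 10 µg/mL final, low control DMSO vehicle only; Schedule: 6 h compound exposure at 37 °C, 5% CO2; Evaluation: percent activation relative to tunicamycin reference.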
# Beta cell apopt: inhibitors of cytokine-induced beta cell apoptosis, primary screen, luminescence. INS-1E cytokine-induced death, ATP luminescence, 48 h; percent of positive-control rescue, neutral wells zero. protection from apoptosis, % (test concentration not listed). actives 0.8% (n = 300,000). AID 435005, 2010;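 active = Every replicate reaches about 75%, or at least half do and their mean reaches it too, limit read from the data; inconclusive = At least half of replicates reach the limit but their mean does not; inactive = Under half of replicates reach the limit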;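 also: higher means more ATP so stronger rescue from cytokine killing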
# Mdm2 MdmX conf: Mdm2-MdmX complex disruptors, retested hits, confirmation, luminescence, single concentration. Mdm2-MdmX binding, luminescent assay. actives 55% (n = 10,000). AID 489028, 2010. shares compounds with Mdm2-MdmX inh. inhibition, % at 8 µM; in the data active = inhibition above about 40%
# FLuc counter: full-length luciferase signal inhibition, confirmation, counter-screen for Mdm2/MdmX interaction inhibitor project, cell-based, single concentration, SaOS-2 | shares compounds with Mdm2-MdmX inh | SaOS-2 full-length luciferase counterscreen, luminescence | inhibition, % at 8 µM | actives 77% (n = 6,200) | AID 504607, 2011;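 active = mean inhibition at 8 µM reaching about 37%, which flags the compound as non-specific, limit read from the data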;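 also: p53-null SaOS-2 cells with luciferase driven by a doxycycline-inducible promoter; compound on cells about two nights before reading with doxycycline added after day one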
# A number is an active result; i = inactive; ? = inconclusive; nt = no result shown.
SMILES,CHOP UPR activ,CSC inhib,Mdm2-MdmX inh,SKKanGAS inh,UPR XBP1 act,Beta cell apopt,Mdm2 MdmX conf,others
O=C1c2cccc3c([N+](=O)[O-])ccc(c23)C(=O)N1c1ccccn1,i,105,96,i,i,nt,63,FLuc counter=i
COc1ccc(C(=O)NC(CCSC)C(=O)N2CCCCCC2)cc1 (stereo unspecified),i,nt,i,i,i,i,nt,
CCC(C)Sc1ccc(-c2nc3ccc(C)cn3c2NCc2ccccc2)cc1 (stereo unspecified),i,nt,i,nt,i,nt,nt,
CCOc1ccc(/C=C(\C(=O)O)c2ccc(S(=O)(=O)N3CCCCC3)s2)cc1OC,i,i,i,nt,i,i,nt,
Cc1ccc(S(=O)(=O)Nc2ccccc2-c2ccccc2NS(=O)(=O)c2ccc(C)cc2)cc1,i,?,i,i,i,i,nt,
COc1ccc(C(=O)Nc2nc(-c3ccccc3)c(C(C)=O)s2)c(OC)c1,i,i,58,i,i,i,i,FLuc counter=113
COc1ccc2oc(C(=O)Nc3nc(-c4ccccn4)cs3)c(C)c2c1,i,i,60,84,i,i,59,FLuc counter=69
O=S(=O)(NC(=S)c1ccccc1)c1ccccc1,i,i,i,i,i,nt,nt,
CCCNC(=O)c1ccc(S(=O)(=O)c2ccc(OC)cc2)c([N+](=O)[O-])c1,i,i,87,i,i,i,53,FLuc counter=i
O=C(CN1CCCC1)N/N=C/c1c(O)ccc2ccccc12,i,i,72.0,i,i,i,76.0,FLuc counter=38.5
Cn1c(/C=C/c2cccc([N+](=O)[O-])c2)c([N+](=O)[O-])c(=O)n(C)c1=O,i,i,84,i,i,i,52,FLuc counter=43
CSc1cc(-c2ccccc2)n(Cc2c(Cl)cccc2Cl)c(=O)c1C#N,i,i,65.7,i,i,i,50.8,FLuc counter=68.8
Cn1nc([N+](=O)[O-])c2c(-c3nc4ccccc4s3)c(N)n(C3CCCCC3)c2c1=O,i,i,51,i,i,i,i,
COc1ccc(-c2cc(=O)oc3cc(O)ccc23)cc1,i,i,63,i,i,i,46,FLuc counter=40
O=C(CCl)N(CCc1ccccc1)CCc1ccccc1,i,nt,91,i,i,i,i,
COC(=O)/N=C/c1c(NCc2ccccc2)nc2c(C)cccn2c1=O,i,i,69.7,i,i,i,i,
COc1ccc(-c2oc3ccc(-c4ccc5c(c4)OCO5)cc3c2C#CC2(O)CCCCC2)cc1,i,i,65.0,i,i,nt,i,
CC(C)[C@@]1(c2ccccc2)ON(c2ccccc2C(F)(F)F)C1=O,i,i,i,nt,i,i,nt,
O=Nc1c(-c2c(O)[nH]c3cc(Br)ccc23)[nH]c2ccccc12,i,103.4,99.0,95.2,i,i,i,
CC(=O)Nc1ccc(-c2csc(N/N=C\c3ccncc3)n2)cc1,i,i,i,i,i,i,nt,
COc1ccccc1N1CCN(S(=O)(=O)c2ccc(-c3cnc(C4CC4)o3)cc2)CC1,i,i,i,i,i,i,nt,
CCC(=O)Nc1cccc(C(=O)/C=C/c2cc(Br)ccc2OC)c1,i,i,97,i,i,i,80,FLuc counter=59
CC1CC(C)CN(CCCNC(=O)c2ccc3c(c2)ncn3C2CCCC2)C1 (stereo unspecified),i,i,i,i,i,i,nt,

# Screens: PubChem BioAssay, several laboratories
